Test results as given in PMC11261619 (Journal of Agricultural and Food Chemistry, 2024).

Tests used:
human OR11A1 = target: T1, human OR11A1 (Homo sapiens, UniProt Q9GZK7); test: cAMP luminescence; assay type: cell-based; conditions: for KFO screening signal on human OR11A1 relative to 3σ-threshold: each KFO 300 μmol/L, triplicate, normalized to response of OR11A1 to geosmin; for Concentration-dependent activation of OR11A1 (concentration–response validation): normalized to OR1A1 response to (R)-(−)-carvone (30 μmol/L), n = 3
T1 sequence (Q9GZK7 1-315): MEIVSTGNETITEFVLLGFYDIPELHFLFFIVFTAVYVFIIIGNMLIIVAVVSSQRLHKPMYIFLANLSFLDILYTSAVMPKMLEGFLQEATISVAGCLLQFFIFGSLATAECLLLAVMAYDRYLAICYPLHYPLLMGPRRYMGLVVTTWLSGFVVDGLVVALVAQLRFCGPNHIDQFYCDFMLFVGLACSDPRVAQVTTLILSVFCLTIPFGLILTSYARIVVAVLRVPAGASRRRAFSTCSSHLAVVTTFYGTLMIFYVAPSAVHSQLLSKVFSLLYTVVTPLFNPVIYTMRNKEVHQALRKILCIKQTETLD

doOR11A1 = target: T2, doOR11A1 (Dipodomys ordii, UniProt A0A1S3GF11); test: cAMP luminescence; assay type: cell-based, Kangaroo rat (Dipodomys ordii)
T2 sequence (A0A1S3GF11 1-311): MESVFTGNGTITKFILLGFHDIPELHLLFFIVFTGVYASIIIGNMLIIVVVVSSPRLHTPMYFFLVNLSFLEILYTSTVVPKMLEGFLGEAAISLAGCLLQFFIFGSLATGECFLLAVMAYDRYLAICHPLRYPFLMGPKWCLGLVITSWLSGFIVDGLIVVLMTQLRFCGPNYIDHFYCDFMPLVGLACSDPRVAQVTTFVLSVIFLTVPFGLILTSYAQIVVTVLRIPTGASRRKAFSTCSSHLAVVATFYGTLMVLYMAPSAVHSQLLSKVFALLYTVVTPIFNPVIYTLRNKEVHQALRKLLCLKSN
Method in brief: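 HEK-293 cells (DMEM, 4.5 g/L glucose, 10% FBS, 2 mM L-glutamine, penicillin/streptomycin; 37 °C, 5% CO2) co-transfected via ViaFect with the ortholog coding region in IL-6-HaloTag-pFN210A and pGloSensor-22F. Luminescence was averaged before and after odorant application, then baseline-subtracted and mock-subtracted. Responses were normalized to OR1A1 response to (R)-(−)-carvone (30 μmol/L). EC50 came from nonlinear sigmoidal regression; mean ± SD, n = 3–6 independent transfections.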

Structure (SMILES) | KFO screening signal on human OR11A1 relative to 3σ-threshold (human OR11A1) | Concentration-dependent activation of OR11A1 (concentration–response validation) (human OR11A1) | Sensitivity of kangaroo rat receptor compared to its human ortholog (doOR11A1; doOR11A1 vs human OR11A1) | Sensitivities of OR11A1 homologues across species compared to the human receptor (doOR11A1; homologues across species vs human OR11A1) | Efficacy of response to geosmin among OR11A1 orthologs (doOR11A1; normalized to OR1A1 response to (R)-(−)-carvone (30 μmol/L))
CSCCCO [methionol, 3-(methylsulfanyl) Propanol (methionol)] | reached the 3σ-threshold | could not be validated | – | – | –
CCCCC(=O)OCC [ethyl pentanoate] | above the 3σ-threshold | could not be validated | – | – | –
C[C@H]1CCC[C@@]2(C)CCCC[C@]12O [geosmin, (4S,4aS,8aR)-4,8a-dimethyloctahydronaphthalen-4a(2H)-ol] | – | – | more than 100 fold | up to 100 fold | most effective responder
CC12CCC(CC1)C(C)(C)O2 [1,8-cineol] | reached the 3σ-threshold | could not be validated | – | – | –
C=Cc1ccc(O)cc1 [4-ethenylphenol] | above the 3σ-threshold | could not be validated | – | – | –
